This passage reports Activity results from ChEMBL document CHEMBL1157912, “Impact of nature and length of linker incorporated in agonists on toll-like receptor 9-mediated immune responses” (J Med Chem, 2010).

One test has as its system Mus musculus. Briefly: Immunostimulatory activity in C57BL/6 mouse assessed as increase in serum IL12 level at 1 mg/kg, sc after 2 hrs by ELISA. It is filed as functional, organism-based. Further details: dose 1 mg/kg. The gist of the method:
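Female C57BL/6 mice (n=3) received a single subcutaneous agonist dose of 1 mg/kg. Blood was taken by retro-orbital bleeding 2 h later, and serum IL-12 was measured by sandwich ELISA. Values are the mean of three mice ± SD.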
In general terms: ELISA stands for enzyme-linked immunosorbent assay.

The target of test [1] is T1, Toll-like receptor 9 (Homo sapiens) (UniProt Q9NR96).
T1 sequence (whole entry): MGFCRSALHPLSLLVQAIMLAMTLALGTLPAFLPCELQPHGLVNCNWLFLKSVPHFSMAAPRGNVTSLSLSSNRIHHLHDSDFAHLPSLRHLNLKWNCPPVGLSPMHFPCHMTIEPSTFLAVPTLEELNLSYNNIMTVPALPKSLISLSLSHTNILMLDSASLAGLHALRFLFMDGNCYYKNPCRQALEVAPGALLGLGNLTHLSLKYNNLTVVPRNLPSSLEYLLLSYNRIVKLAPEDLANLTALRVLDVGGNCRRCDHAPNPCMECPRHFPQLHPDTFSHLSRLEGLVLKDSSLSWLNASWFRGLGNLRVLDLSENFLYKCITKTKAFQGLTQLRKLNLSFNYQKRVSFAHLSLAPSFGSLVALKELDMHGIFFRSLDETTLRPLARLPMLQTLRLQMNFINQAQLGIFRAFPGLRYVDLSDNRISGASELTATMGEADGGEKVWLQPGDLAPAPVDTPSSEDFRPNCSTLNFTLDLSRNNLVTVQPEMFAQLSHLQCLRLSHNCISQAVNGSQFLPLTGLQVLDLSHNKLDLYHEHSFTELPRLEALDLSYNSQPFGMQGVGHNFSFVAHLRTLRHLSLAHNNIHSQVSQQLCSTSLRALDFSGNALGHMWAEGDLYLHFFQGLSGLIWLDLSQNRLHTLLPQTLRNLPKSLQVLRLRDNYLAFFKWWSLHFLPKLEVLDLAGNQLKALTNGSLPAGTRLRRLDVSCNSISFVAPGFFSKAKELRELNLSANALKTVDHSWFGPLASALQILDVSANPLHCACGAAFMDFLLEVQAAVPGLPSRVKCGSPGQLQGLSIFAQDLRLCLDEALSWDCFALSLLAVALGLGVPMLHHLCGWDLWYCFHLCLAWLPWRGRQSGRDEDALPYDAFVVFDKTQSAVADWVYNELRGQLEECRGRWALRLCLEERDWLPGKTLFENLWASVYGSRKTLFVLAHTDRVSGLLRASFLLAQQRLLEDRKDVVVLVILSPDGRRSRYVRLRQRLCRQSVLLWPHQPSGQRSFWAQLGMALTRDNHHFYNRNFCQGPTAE
Description: Induction of TLR9-mediated immune stimulation in human PBMC assessed as MCP1 production at 10 ug/ml after 24 hrs by luminex multiplex assay (RVb = 0.08 +/- 0.02 ng/ml).

Test [2] addresses T1, Toll-like receptor 9 (Homo sapiens). Briefly: Induction of TLR9-mediated immune stimulation in human PBMC assessed as IL6 production at 10 ug/ml after 24 hrs by luminex multiplex assay (RVb = 0.01 ng/ml).

Calls of active or inactive are those of the source. The calls are words filed in the database; no cut-off is given here.

As for `Cc1cn([C@H]2C[C@H](OCCOCCOCCOCCOCCOCCOP(=O)(S)O[C@H]3C[C@H](n4cc(C)c(=O)[nH]c4=O)O[C@@H]3COP(=O)(S)O[C@H]3[C@@H](O)[C@H](n4ccc(N)nc4=O)O[C@@H]3COP(=O)(S)O[C@H]3C[C@H](n4cc(C)c(=O)[nH]c4=O)O[C@@H]3COP(=O)(S)O[C@H]3C[C@H](n4cc(C)c(=O)[nH]c4=O)O[C@@H]3COP(=O)(S)O[C@H]3C[C@H](n4ccc5c(=O)[nH]c(N)nc54)O[C@@H]3COP(=O)(S)O[C@H]3[C@@H](O)[C@H](n4ccc(N)nc4=O)O[C@@H]3COP(=O)(S)O[C@H]3C[C@H](n4cc(C)c(=O)[nH]c4=O)O[C@@H]3COP(=O)(S)O[C@H]3[C@@H](O)[C@H](n4cnc5c(=O)[nH]c(N)nc54)O[C@@H]3COP(=O)(S)O[C@H]3C[C@H](n4cc(C)c(=O)[nH]c4=O)O[C@@H]3COP(=O)(S)O[C@H]3[C@@H](O)[C@H](n4ccc(N)nc4=O)O[C@@H]3COP(=O)(S)O[C@H]3C[C@H](n4cc(C)c(=O)[nH]c4=O)O[C@@H]3CO)[C@@H](COP(=O)(S)O[C@H]3[C@@H](O)[C@H](n4ccc(N)nc4=O)O[C@@H]3COP(=O)(S)O[C@H]3C[C@H](n4cc(C)c(=O)[nH]c4=O)O[C@@H]3COP(=O)(S)O[C@H]3C[C@H](n4cc(C)c(=O)[nH]c4=O)O[C@@H]3COP(=O)(S)O[C@H]3C[C@H](n4ccc5c(=O)[nH]c(N)nc54)O[C@@H]3COP(=O)(S)O[C@H]3[C@@H](O)[C@H](n4ccc(N)nc4=O)O[C@@H]3COP(=O)(S)O[C@H]3C[C@H](n4cc(C)c(=O)[nH]c4=O)O[C@@H]3COP(=O)(S)O[C@H]3[C@@H](O)[C@H](n4cnc5c(=O)[nH]c(N)nc54)O[C@@H]3COP(=O)(S)O[C@H]3C[C@H](n4cc(C)c(=O)[nH]c4=O)O[C@@H]3COP(=O)(S)O[C@H]3[C@@H](O)[C@H](n4ccc(N)nc4=O)O[C@@H]3COP(=O)(S)O[C@H]3C[C@H](n4cc(C)c(=O)[nH]c4=O)O[C@@H]3CO)O2)c(=O)[nH]c1=O` (some centres not stated), the outcome with Mus musculus was inactive. Also, the Activity stood at 3.31 ng/mL in test [1] and 0.58 ng/mL in test [2].

Consider `Cc1cn([C@H]2C[C@H](O[C@@H]3C[C@@H](O)C[C@@H](OP(=O)(S)O[C@H]4C[C@H](n5cc(C)c(=O)[nH]c5=O)O[C@@H]4COP(=O)(S)O[C@H]4[C@@H](O)[C@H](n5ccc(N)nc5=O)O[C@@H]4COP(=O)(S)O[C@H]4C[C@H](n5cc(C)c(=O)[nH]c5=O)O[C@@H]4COP(=O)(S)O[C@H]4C[C@H](n5cc(C)c(=O)[nH]c5=O)O[C@@H]4COP(=O)(S)O[C@H]4C[C@H](n5ccc6c(=O)[nH]c(N)nc65)O[C@@H]4COP(=O)(S)O[C@H]4[C@@H](O)[C@H](n5ccc(N)nc5=O)O[C@@H]4COP(=O)(S)O[C@H]4C[C@H](n5cc(C)c(=O)[nH]c5=O)O[C@@H]4COP(=O)(S)O[C@H]4[C@@H](O)[C@H](n5cnc6c(=O)[nH]c(N)nc65)O[C@@H]4COP(=O)(S)O[C@H]4C[C@H](n5cc(C)c(=O)[nH]c5=O)O[C@@H]4COP(=O)(S)O[C@H]4[C@@H](O)[C@H](n5ccc(N)nc5=O)O[C@@H]4COP(=O)(S)O[C@H]4C[C@H](n5cc(C)c(=O)[nH]c5=O)O[C@@H]4CO)C3)[C@@H](COP(=O)(S)O[C@H]3[C@@H](O)[C@H](n4ccc(N)nc4=O)O[C@@H]3COP(=O)(S)O[C@H]3C[C@H](n4cc(C)c(=O)[nH]c4=O)O[C@@H]3COP(=O)(S)O[C@H]3C[C@H](n4cc(C)c(=O)[nH]c4=O)O[C@@H]3COP(=O)(S)O[C@H]3C[C@H](n4ccc5c(=O)[nH]c(N)nc54)O[C@@H]3COP(=O)(S)O[C@H]3[C@@H](O)[C@H](n4ccc(N)nc4=O)O[C@@H]3COP(=O)(S)O[C@H]3C[C@H](n4cc(C)c(=O)[nH]c4=O)O[C@@H]3COP(=O)(S)O[C@H]3[C@@H](O)[C@H](n4cnc5c(=O)[nH]c(N)nc54)O[C@@H]3COP(=O)(S)O[C@H]3C[C@H](n4cc(C)c(=O)[nH]c4=O)O[C@@H]3COP(=O)(S)O[C@H]3[C@@H](O)[C@H](n4ccc(N)nc4=O)O[C@@H]3COP(=O)(S)O[C@H]3C[C@H](n4cc(C)c(=O)[nH]c4=O)O[C@@H]3CO)O2)c(=O)[nH]c1=O` (some centres not stated), for which the outcome in the test on Mus musculus was Active. Also, the Activity in test [1] is 9.5 ng/mL; in test [2], 0.89 ng/mL.

Consider `Cc1cn([C@H]2C[C@H](OCCOCCOCCOCCOP(=O)(S)O[C@H]3C[C@H](n4cc(C)c(=O)[nH]c4=O)O[C@@H]3COP(=O)(S)O[C@H]3[C@@H](O)[C@H](n4ccc(N)nc4=O)O[C@@H]3COP(=O)(S)O[C@H]3C[C@H](n4cc(C)c(=O)[nH]c4=O)O[C@@H]3COP(=O)(S)O[C@H]3C[C@H](n4cc(C)c(=O)[nH]c4=O)O[C@@H]3COP(=O)(S)O[C@H]3C[C@H](n4ccc5c(=O)[nH]c(N)nc54)O[C@@H]3COP(=O)(S)O[C@H]3[C@@H](O)[C@H](n4ccc(N)nc4=O)O[C@@H]3COP(=O)(S)O[C@H]3C[C@H](n4cc(C)c(=O)[nH]c4=O)O[C@@H]3COP(=O)(S)O[C@H]3[C@@H](O)[C@H](n4cnc5c(=O)[nH]c(N)nc54)O[C@@H]3COP(=O)(S)O[C@H]3C[C@H](n4cc(C)c(=O)[nH]c4=O)O[C@@H]3COP(=O)(S)O[C@H]3[C@@H](O)[C@H](n4ccc(N)nc4=O)O[C@@H]3COP(=O)(S)O[C@H]3C[C@H](n4cc(C)c(=O)[nH]c4=O)O[C@@H]3CO)[C@@H](COP(=O)(S)O[C@H]3[C@@H](O)[C@H](n4ccc(N)nc4=O)O[C@@H]3COP(=O)(S)O[C@H]3C[C@H](n4cc(C)c(=O)[nH]c4=O)O[C@@H]3COP(=O)(S)O[C@H]3C[C@H](n4cc(C)c(=O)[nH]c4=O)O[C@@H]3COP(=O)(S)O[C@H]3C[C@H](n4ccc5c(=O)[nH]c(N)nc54)O[C@@H]3COP(=O)(S)O[C@H]3[C@@H](O)[C@H](n4ccc(N)nc4=O)O[C@@H]3COP(=O)(S)O[C@H]3C[C@H](n4cc(C)c(=O)[nH]c4=O)O[C@@H]3COP(=O)(S)O[C@H]3[C@@H](O)[C@H](n4cnc5c(=O)[nH]c(N)nc54)O[C@@H]3COP(=O)(S)O[C@H]3C[C@H](n4cc(C)c(=O)[nH]c4=O)O[C@@H]3COP(=O)(S)O[C@H]3[C@@H](O)[C@H](n4ccc(N)nc4=O)O[C@@H]3COP(=O)(S)O[C@H]3C[C@H](n4cc(C)c(=O)[nH]c4=O)O[C@@H]3CO)O2)c(=O)[nH]c1=O` (some centres not stated), for which the outcome in the test on Mus musculus was Active. In addition, the values for the Activity in test [1] and in test [2] were 7.13 ng/mL and 0.58 ng/mL, respectively.

For the molecule `Cc1cn([C@H]2C[C@H](OCC(O)COP(=O)(S)O[C@H]3C[C@H](n4cc(C)c(=O)[nH]c4=O)O[C@@H]3COP(=O)(S)O[C@H]3[C@@H](O)[C@H](n4ccc(N)nc4=O)O[C@@H]3COP(=O)(S)O[C@H]3C[C@H](n4cc(C)c(=O)[nH]c4=O)O[C@@H]3COP(=O)(S)O[C@H]3C[C@H](n4cc(C)c(=O)[nH]c4=O)O[C@@H]3COP(=O)(S)O[C@H]3C[C@H](n4ccc5c(=O)[nH]c(N)nc54)O[C@@H]3COP(=O)(S)O[C@H]3[C@@H](O)[C@H](n4ccc(N)nc4=O)O[C@@H]3COP(=O)(S)O[C@H]3C[C@H](n4cc(C)c(=O)[nH]c4=O)O[C@@H]3COP(=O)(S)O[C@H]3[C@@H](O)[C@H](n4cnc5c(=O)[nH]c(N)nc54)O[C@@H]3COP(=O)(S)O[C@H]3C[C@H](n4cc(C)c(=O)[nH]c4=O)O[C@@H]3COP(=O)(S)O[C@H]3[C@@H](O)[C@H](n4ccc(N)nc4=O)O[C@@H]3COP(=O)(S)O[C@H]3C[C@H](n4cc(C)c(=O)[nH]c4=O)O[C@@H]3CO)[C@@H](COP(=O)(S)O[C@H]3[C@@H](O)[C@H](n4ccc(N)nc4=O)O[C@@H]3COP(=O)(S)O[C@H]3C[C@H](n4cc(C)c(=O)[nH]c4=O)O[C@@H]3COP(=O)(S)O[C@H]3C[C@H](n4cc(C)c(=O)[nH]c4=O)O[C@@H]3COP(=O)(S)O[C@H]3C[C@H](n4ccc5c(=O)[nH]c(N)nc54)O[C@@H]3COP(=O)(S)O[C@H]3[C@@H](O)[C@H](n4ccc(N)nc4=O)O[C@@H]3COP(=O)(S)O[C@H]3C[C@H](n4cc(C)c(=O)[nH]c4=O)O[C@@H]3COP(=O)(S)O[C@H]3[C@@H](O)[C@H](n4cnc5c(=O)[nH]c(N)nc54)O[C@@H]3COP(=O)(S)O[C@H]3C[C@H](n4cc(C)c(=O)[nH]c4=O)O[C@@H]3COP(=O)(S)O[C@H]3[C@@H](O)[C@H](n4ccc(N)nc4=O)O[C@@H]3COP(=O)(S)O[C@H]3C[C@H](n4cc(C)c(=O)[nH]c4=O)O[C@@H]3CO)O2)c(=O)[nH]c1=O` (some centres not stated), the result with Mus musculus was Active. In addition, the Activity in test [1] is 1.88 ng/mL; in test [2], 0.5 ng/mL.
